Experimental data collected from several papers.
Protocols differ between the studies behind these lines.
Target: Serine/threonine-protein kinase 10 (STK10, Homo sapiens, UniProt O94804)

Cc1ccc(NC(=O)c2ccnc(C(F)(F)F)c2)cc1-c1cc(OCCO)nc(N2CCOCC2)c1 — remaining binding (binding, competition with immobilised ligand; 1 µM): 21%
COc1ccc2oc(-c3ccc4nc(N)oc4c3)c/c(=N\c3ccccc3NC(=O)CCN)c2c1 — remaining binding (binding; 1 µM): 100%
C=CC(=O)N1CCC[C@@H](n2nc(-c3ccc(Oc4ccccc4)cc3)c3c(N)ncnc32)C1 — inhibition (enzyme activity, inhibitor; 1 µM): 46%
C#Cc1cc(-c2cc(Nc3nc(N[C@@H](C)c4ccc(F)cn4)ncc3Cl)n[nH]2)ccc1C=O — inhibition (enzyme activity, inhibitor; 0.2 µM): 36.5%
CCCCC(=O)Nc1ccc(-c2ccc3ncn(CCC)c(=O)c3c2)cn1 — remaining binding (binding, competition with immobilised ligand; 0.5 µM): 99%
C=CC(=O)N1CCC([C@@H]2CCNc3c(C(N)=O)c(-c4ccc(Oc5ccccc5)cc4)nn32)CC1 — inhibition (enzyme activity, inhibitor; 1 µM): 0%
CN1CCN(C(=O)c2ccc(NC(=O)Nc3ccc(N(C)c4ccnc(Nc5ccc(CS(C)(=O)=O)cc5)n4)cc3)cc2)CC1 — remaining binding (binding, competition with immobilised ligand; 1 µM): 0.4%
C1=C/COCc2cc(ccc2OCCN2CCCC2)Nc2nccc(n2)-c2cccc(c2)COC/1 — remaining signal (cell-free assay; 0.1 µM): 89%
